Calls of active or inactive are those of the source. The calls are words filed in the database; no cut-off is given here.

Type in all cases: functional, organism-based
For experiment [1], the system named is Haemonchus contortus. The experiment can be described thus: Antiparasitic activity against adult Haemonchus contortus assessed as [3H]inulin uptake at 1000 nM.
The test system of experiment [2] is Haemonchus contortus. As to the kind of experiment: Antiparasitic activity against adult Haemonchus contortus assessed as reduction in FITC-dextran uptake at 10 nM after 24 hrs. A digest of the protocol:
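Groups of about 10 adult worms held 6 h with or without 10 nM ivermectin. FITC-dextran (40 kDa, 5 mg/ml final) then added. After 24 h, worms washed in PBS, fixed in 10% formalin, and photographed under white and UV light as a measure of feeding.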

The subject of experiment [3] is Haemonchus contortus. As to the kind of experiment: Antiparasitic activity against adult Haemonchus contortus pharyngeal ligation model assessed as decrease [3H]inulin uptake at 10 nM.
For experiment [4], the system named is Haemonchus contortus. The experiment can be described thus: Antiparasitic activity against adult Haemonchus contortus assessed as [3H]inulin uptake at 10 nM. A digest of the protocol: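 Adult females taken from sheep abomasa 10 to 15 weeks postinfection, held in RPMI 1640-based medium (pH 6.8) at 37°C, in groups of 10. Ivermectin in DMSO given at 0.1 to 100 nM; DMSO-only controls at 0.2% final. [3H]inulin (4 μCi/ml final) added after 6 h. After a further 24 h, worms solubilized in 0.5 M KOH at 50°C overnight, neutralized, and radioactivity counted. Done in triplicate.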

In experiment [5] the test system is Haemonchus contortus. The experiment can be described thus: Antiparasitic activity against adult Haemonchus contortus assessed as decrease in motility. A digest of the protocol:
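Adult worms in groups of 10 in RPMI-based medium at 37°C, given ivermectin in DMSO at 0.1 to 100 nM, with 0.2% DMSO controls. Motility scored 30 h after start, using the O'Grady and Kotze system. Triplicate.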

Turning to IVERMECTIN, the outcome in experiment [1] and in experiment [4] was inactive. Also, the outcome in experiment [2] and in experiment [3] was Active. For the same sequence, the Activity entry in experiment [5] is “Dose-dependent effect”.
